Results from ChEMBL document CHEMBL4190346, “Structure-based design, synthesis, and biological evaluation of withaferin A-analogues as potent apoptotic inducers” (Eur J Med Chem, 2017).
The source made the active and inactive calls. No cut-off for these calls is given here.

Key:
[1] = test system: HeLa; assay: Induction of apoptosis in human HeLa cells assessed as increase in caspase-3 activity by measuring pNA release level at 12 uM incubated for 4 hrs using c-DEVD-pNA substrate by colorimetric assay; type: functional
Procedure, shortened: (§1)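 HeLa cells in DMEM with 10% FBS were exposed for 4 h (fixed 24 or 32 level for 8 h). Staurosporine for 4 h served as the positive control. Cells were lysed at 4 °C for 10 min and centrifuged, and supernatant protein was measured by Bradford. Caspase-3 activity was read colorimetrically as nmol pNA/min/mL, with treated/untreated OD ratios. Values are means ± SD of three independent experiments in triplicate.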

[2] = test system: HeLa; assay: Induction of apoptosis in human HeLa cells assessed as […] by measuring pNA release level at 32 uM incubated for 8 hrs using c-DEVD-pNA substrate by colorimetric assay; type: functional, cell-based; procedure, shortened: as §1
[3] = test system: HeLa; assay: Induction of apoptosis in human HeLa cells assessed as increase in caspase-3 activity by measuring pNA release level at 32 uM incubated for 4 hrs using c-DEVD-pNA substrate by colorimetric assay; type: functional; procedure, shortened: as §1
[4] = test system: Vero; assay: Cytotoxicity against African green monkey Vero cells assessed as reduction in cell viability using compound addition to cell culture cells in lag phase of growth and incubated for 48 hrs by MTT assay; type: cell-based, Chlorocebus sabaeus; details: Chlorocebus sabaeus, Vero, 48 h; read-out: IC50
[5] = test system: A549; assay: Cytotoxicity against human A549 cells assessed as reduction in cell viability using compound addition to cell culture cells in lag phase of growth and incubated for 48 hrs by MTT assay; type: functional, cell-based; details: Homo sapiens, A549, 48 h; read-out: IC50
[6] = test system: HeLa; assay: Cytotoxicity against human HeLa cells assessed as reduction in cell viability using compound addition to cell culture cells in lag phase of growth and incubated for 48 hrs by MTT assay; type: functional, cell-based; details: Homo sapiens, HeLa, 48 h; read-out: IC50
[7] = test system: MCF7; assay: Cytotoxicity against human MCF7 cells assessed as reduction in cell viability using compound addition to cell culture cells in log phase of growth and incubated for 48 hrs by MTT assay; type: functional, cell-based; details: Homo sapiens, MCF7, 48 h; read-out: IC50
[8] = test system: HeLa; assay: Induction of apoptosis in human HeLa cells assessed as increase in caspase-3 activity by measuring pNA release level at 24 uM incubated for 4 hrs using c-DEVD-pNA substrate by colorimetric assay; type: functional; procedure, shortened: as §1
[9] = test system: Vero; assay: Cytotoxicity against African green monkey Vero cells assessed as reduction in cell viability using compound addition to cell culture cells in log phase of growth and incubated for 48 hrs by MTT assay; type: cell-based, Chlorocebus sabaeus; details: Chlorocebus sabaeus, Vero, 48 h; read-out: IC50
[10] = test system: MCF7; assay: Cytotoxicity against human MCF7 cells assessed as reduction in cell viability using compound addition to cell culture cells in lag phase of growth and incubated for 48 hrs by MTT assay; type: functional, cell-based; details: Homo sapiens, MCF7, 48 h; read-out: IC50
[11] = test system: A549; assay: Cytotoxicity against human A549 cells assessed as reduction in cell viability using compound addition to cell culture cells in log phase of growth and incubated for 48 hrs by MTT assay; type: functional, cell-based; details: Homo sapiens, A549, 48 h; read-out: IC50
[12] = test system: HeLa; assay: Induction of apoptosis in human HeLa cells assessed as increase in caspase-3 activity by measuring pNA release level at 8 uM incubated for 4 hrs using c-DEVD-pNA substrate by colorimetric assay; type: functional; procedure, shortened: as §1
[13] = test system: HeLa; assay: Cytotoxicity against human HeLa cells assessed as reduction in cell viability using compound addition to cell culture cells in log phase of growth and incubated for 48 hrs by MTT assay; type: functional, cell-based; details: Homo sapiens, HeLa, 48 h; read-out: IC50
[14] = test system: HeLa; assay: Induction of apoptosis in human HeLa cells assessed as increase in caspase-3 activity by measuring pNA release level at 16 uM incubated for 4 hrs using c-DEVD-pNA substrate by colorimetric assay; type: functional; procedure, shortened: as §1
[15] = test system: MCF7; assay: Ratio of IC50 for cytotoxicity against human MCF7 cells using compound addition to cell culture cells in lag phase of growth and incubated for 48 hrs by MTT assay to IC50 for cytotoxicity against human MCF7 cells using compound addition to cell culture cells in log phase of growth and incubated for 48 hrs by MTT assay; type: functional
[16] = test system: MCF7 (Homo sapiens); assay: Ratio of IC50 for cytotoxicity against human MCF7 cells incubated for 48 hrs to IC50 for cytotoxicity against human MCF7 cells incubated for 72 hrs
[17] = test system: MCF7; assay: Ratio of IC50 for cytotoxicity against human MCF7 cells incubated for 48 hrs to IC50 for cytotoxicity against human MCF7 cells incubated for 72 hrs; type: functional
[18] = test system: MCF7 (Homo sapiens); assay: Ratio of IC50 for cytotoxicity against human MCF7 cells incubated for 48 hrs to IC50 for cytotoxicity against human MCF7 cells incubated for 72 hrs; remark: listed apart in the source
[19] = test system: HeLa; assay: Induction of apoptosis in human HeLa cells assessed increase in DNA fragmentation at 16 uM incubated for 12 hrs by ethidium bromide staining based agarose gel electrophoresis; type: functional, cell-based
Procedure, shortened: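 HeLa cells were incubated with the compounds at varying concentrations for 12 or 24 h. Controls were DMSO (solvent) and staurosporine 2 µM (positive). Adherent and floating cells were pooled, centrifuged at 500 g and washed twice in cold PBS. Genomic DNA was extracted with a kit, run on 1.8% agarose, stained with ethidium bromide and viewed under UV.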

[20] = test system: HeLa; assay: Induction of apoptosis in human HeLa cells at 12 uM incubated for 4 hrs by annexin V and propidium iodide staining based flow cytometry; type: functional, cell-based
[21] = test system: HeLa; assay: Induction of apoptosis in human HeLa cells assessed increase in apoptotic nuclei formation at 8 uM incubated for 12 hrs by Hoechst 33342 staining based fluorescence microscopy; type: functional
[22] = test system: HeLa; assay: Induction of cell cycle arrest in human HeLa cells assessed increase in subG1 phase accumulation at 24 uM incubated for 12 hrs by 33342 propidium iodide based flow cytometry relative to untreated control; type: functional

Compound | Activity [1] | Activity [2] | Activity [3] | IC50 [4] | IC50 [5] | IC50 [6] | IC50 [7] | Activity [8] | IC50 [9] | IC50 [10] | IC50 [11] | Activity [12] | IC50 [13] | Activity [14] | Ratio IC50 [15] | other results
CCCC(=O)OCC1=C(C)C[C@H]([C@@H](C)[C@H]2CC[C@H]3[C@@H]4C[C@H]5O[C@]56[C@@H](O)C=CC(=O)[C@]6(C)[C@H]4CC[C@]23C)OC1=O | 0.72 nmol/min/mL | Active | 1.33 nmol/min/mL | 700 nM | 2600 nM | 1900 nM | 1000 nM | 1.24 nmol/min/mL | 500 nM | 2400 nM | 2200 nM | 0.54 nmol/min/mL | 1200 nM | 1.22 nmol/min/mL | – | –
CC1=C(COC(=O)c2ccoc2)C(=O)O[C@@H]([C@@H](C)[C@H]2CC[C@H]3[C@@H]4C[C@H]5O[C@]56[C@@H](O)C=CC(=O)[C@]6(C)[C@H]4CC[C@]23C)C1 | 0.68 nmol/min/mL | Active | 1.63 nmol/min/mL | 2800 nM | 2300 nM | 2500 nM | 1000 nM | 1.01 nmol/min/mL | 700 nM | 3000 nM | 3300 nM | 0.44 nmol/min/mL | 1100 nM | 0.62 nmol/min/mL | >3 | –
CCC(=O)OCC1=C(C)C[C@H]([C@@H](C)[C@H]2CC[C@H]3[C@@H]4C[C@H]5O[C@]56[C@@H](O)C=CC(=O)[C@]6(C)[C@H]4CC[C@]23C)OC1=O | 0.52 nmol/min/mL | Active | 1.67 nmol/min/mL | 900 nM | 1600 nM | 1600 nM | 1200 nM | 1.9 nmol/min/mL | 1000 nM | 2300 nM | 2100 nM | 0.52 nmol/min/mL | 1100 nM | 1.02 nmol/min/mL | – | Ratio IC50 [16]: >3; Ratio IC50 [17]: >3; Ratio IC50 [18]: >3
CC1=C(COC(=O)C(C)(C)C)C(=O)O[C@@H]([C@@H](C)[C@H]2CC[C@H]3[C@@H]4C[C@H]5O[C@]56[C@@H](O)C=CC(=O)[C@]6(C)[C@H]4CC[C@]23C)C1 | 0.61 nmol/min/mL | Active | 0.93 nmol/min/mL | 400 nM | 1800 nM | 800 nM | 400 nM | 1.04 nmol/min/mL | 500 nM | 300 nM | 2100 nM | 0.26 nmol/min/mL | 1700 nM | 0.78 nmol/min/mL | – | Activity [19]: Active; Activity [20]: Active; Activity [21]: 28%; fold change (FC) [22]: 4 - 6
CCCC(=O)OCC1=C(C)C[C@H]([C@@H](C)[C@H]2CC[C@H]3[C@@H]4C[C@H]5O[C@]56C(=O)C=CC(=O)[C@]6(C)[C@H]4CC[C@]23C)OC1=O | – | – | – | 3800 nM | 6700 nM | 8300 nM | 2800 nM | – | 2100 nM | 11500 nM | 4300 nM | – | 7900 nM | – | >3 | –
